{"source": "ChEMBL document CHEMBL5705892", "about": "“MK-2206, an allosteric Akt inhibitor, enhances antitumor efficacy by standard chemotherapeutic agents or molecular targeted drugs in vitro and in vivo” (Mol Cancer Ther, 2010)", "key": {"[1]": {"molecular_target": "RAC-alpha serine/threonine-protein kinase (Homo sapiens) (UniProt P31749)", "sequence (P31749 whole entry)": "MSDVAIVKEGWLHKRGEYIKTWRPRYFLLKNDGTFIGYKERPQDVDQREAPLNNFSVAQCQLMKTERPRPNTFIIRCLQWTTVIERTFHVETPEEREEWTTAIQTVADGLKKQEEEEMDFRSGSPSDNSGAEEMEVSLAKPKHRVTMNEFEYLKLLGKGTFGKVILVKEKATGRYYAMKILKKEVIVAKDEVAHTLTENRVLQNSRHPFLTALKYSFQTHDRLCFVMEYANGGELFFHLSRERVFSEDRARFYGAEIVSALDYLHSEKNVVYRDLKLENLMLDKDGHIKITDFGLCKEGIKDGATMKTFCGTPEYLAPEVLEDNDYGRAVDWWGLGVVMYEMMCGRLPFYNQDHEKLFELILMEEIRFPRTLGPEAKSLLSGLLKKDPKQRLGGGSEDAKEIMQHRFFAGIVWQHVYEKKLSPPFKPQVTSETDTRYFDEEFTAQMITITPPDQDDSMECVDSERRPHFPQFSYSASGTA", "assay": "Inhibition of AKT phosphorylation at S473 residue in human HCC70 cells at 1 umol/L measured after 3 to 24 hrs in presence of lapatinib by Western blot analysis", "type": "cell-based", "conditions": "dose 1.0 µmol/L, time 3-24 hrs", "procedure,_shortened": "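HCC70 cells at ~70% confluence were exposed to 10 µmol/L lapatinib, 1 µmol/L MK-2206, or both, for 0, 3, 6, 12 or 24 h. Lysates were prepared in Triton X-100/Tris buffer (pH 7.5) with protease and phosphatase inhibitors. Immunoblots after SDS-PAGE and nitrocellulose transfer were probed for pAkt and pS6.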"}, "PC-3": {"tested_on": "PC-3", "assay": "Antitumor activity against human PC-3 cells xenografted in CD1 nude mouse assessed as reduction in tumor volume at 120 mg/kg, po administered 3 times per week for 2 weeks and measured during compound dosing by caliper method", "type": "functional, organism-based", "procedure,_shortened": "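Male CD1-nude mice received s.c. PC-3 cells and were treated from day 25 after implant, at 0.2 cm³, n = 5. Docetaxel (0.73% ethanol in saline) was given at 5 mg/kg i.v. on day 0. MK-2206 (30% Captisol) was given at 120 mg/kg po on days 1, 3, 5, 8, 10, 12. Caliper volume twice weekly.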"}, "MDA-MB-468 [2]": {"tested_on": "MDA-MB-468", "assay": "Synergistic antiproliferative activity against lapatinib pretreated human MDA-MB-468 cells assessed as combination index at ED50 measured after 72 hrs by celltiter-glo assay", "type": "functional"}, "BT-474 [3]": {"tested_on": "BT-474", "assay": "Synergistic antiproliferative activity against human BT-474 cells assessed as combination index at ED75 preincubated for 24 hrs followed by compound washout and subsequent docetaxel addition and measured after 72 hrs by celltiter-glo assay", "type": "functional", "procedure,_shortened": "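Sequential schedule. Cells were seeded at 2 to 3 × 10³ per well in RPMI 1640 with 10% FBS and dosed 24 h after plating. They were exposed to the Akt inhibitor for 24 h, washed free of it, then given docetaxel for a further 72 h. Fixed concentration ratios spanned each agent's IC₅₀. ATP was read by CellTiter-Glo, and Chou–Talalay CI was calculated at ED50, ED75 and ED90.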"}, "MDA-MB-468 [4]": {"tested_on": "MDA-MB-468", "assay": "Synergistic antiproliferative activity against human MDA-MB-468 cells assessed as combination index at ED75 measured after 72 hrs in presence of lapatinib by celltiter-glo assay", "type": "functional"}, "SK-BR-3 [5]": {"tested_on": "SK-BR-3", "assay": "Synergistic antiproliferative activity against human SK-BR-3 cells assessed as combination index at ED50 measured after 96 hrs in presence of lapatinib by celltiter-glo assay", "type": "functional"}, "NCI-H1703": {"tested_on": "NCI-H1703", "assay": "Synergistic antiproliferative activity against human NCI-H1703 cells assessed as combination index at ED25 to ED90 measured after 72 hrs in presence of carboplatin by celltiter-glo assay", "type": "functional"}, "MDA-MB-453": {"tested_on": "MDA-MB-453", "assay": "Synergistic antiproliferative activity against human MDA-MB-453 cells assessed as combination index at ED75 measured after 72 hrs in presence of docetaxel by celltiter-glo assay", "type": "functional", "procedure,_shortened": "(§1)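 Cells grown in RPMI 1640 with 10% heat-inactivated FBS at 37°C, 5% CO₂. Seeded at 2 to 3 × 10³ per well; drugs added 24 h later. […] Viability read as cellular ATP by CellTiter-Glo. CI calculated by Chou–Talalay from median-effect plots at ED50, ED75 and ED90.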"}, "NCI-H661": {"tested_on": "NCI-H661", "assay": "Induction of apoptosis in human NCI-H661 cells assessed as fold induction of capsase-3/7 activity measured after 24 to 48 hrs in presence of gemcitabine by caspase-glo 3/7 assay", "type": "functional", "conditions": "time 24-48 hrs"}, "BT-474 [6]": {"tested_on": "BT-474", "assay": "Synergistic antiproliferative activity against human BT-474 cells assessed as combination index at ED90 measured after 72 hrs in presence of docetaxel by celltiter-glo assay", "type": "functional", "procedure,_shortened": "as §1"}, "HCC70 [7]": {"tested_on": "HCC70", "assay": "Synergistic antiproliferative activity against human HCC70 cells assessed as combination index at ED90 measured after 72 hrs in presence of docetaxel by celltiter-glo assay", "type": "functional", "procedure,_shortened": "as §1"}, "[8]": {"assay": "In vivo inhibition of ERK phosphorylation at T202/Y204 residues in human NCI-H292 cells xenografted mouse at 120 mg/kg, po administered as single dose measured after 12 hrs by Western blot analysis relative to control", "type": "functional"}, "Calu-6": {"tested_on": "Calu-6", "assay": "Synergistic antiproliferative activity against human Calu-6 cells assessed as combination index at ED75 measured after 72 hrs in presence of erlotinib by celltiter-glo assay", "type": "functional", "procedure,_shortened": "as §1"}, "HCC70 [9]": {"tested_on": "HCC70", "assay": "Synergistic antiproliferative activity against human HCC70 cells assessed as combination index at ED50 measured after 72 hrs in presence of docetaxel by celltiter-glo assay", "type": "functional", "procedure,_shortened": "as §1"}, "SK-BR-3 [10]": {"tested_on": "SK-BR-3", "assay": "Synergistic antiproliferative activity against human SK-BR-3 cells assessed as combination index at ED75 measured after 72 hrs in presence of docetaxel by celltiter-glo assay", "type": "functional"}}, "note": "The source made the active and inactive calls. The rule behind the calls is not given here.", "data": [{"molecule": "Cl.NC1(c2ccc(-c3nc4ccn5c(=O)[nH]nc5c4cc3-c3ccccc3)cc2)CCC1", "values": [{"measurement": "inhibition", "setting": "[1]", "result": "Active"}, {"measurement": "Activity", "setting": "PC-3", "result": "Active"}, {"measurement": "CI50", "setting": "MDA-MB-468 [2]", "result": 0.18}, {"measurement": "CI75", "setting": "BT-474 [3]", "result": 1.5}, {"measurement": "CI75", "setting": "MDA-MB-468 [4]", "result": 0.25}, {"measurement": "CI50", "setting": "SK-BR-3 [5]", "result": 0.18}, {"measurement": "CI", "setting": "NCI-H1703", "result": 0.53}, {"measurement": "CI75", "setting": "MDA-MB-453", "result": 0.6}, {"measurement": "fold change (FC)", "setting": "NCI-H661", "result": 1.3}, {"measurement": "CI90", "setting": "BT-474 [6]", "result": 0.7}, {"measurement": "CI90", "setting": "HCC70 [7]", "result": 0.5}, {"measurement": "inhibition in vivo at 120 mg/kg", "setting": "[8]", "result": 27.7, "unit": "%"}, {"measurement": "CI75", "setting": "Calu-6", "result": 0.25}, {"measurement": "CI50", "setting": "HCC70 [9]", "result": 0.9}, {"measurement": "CI75", "setting": "SK-BR-3 [10]", "result": 0.7}]}]}
